Values after ≈ are worked out from the molar mass of the structure shown.

What all share (assay type): functional
In experiment [1] the test system is Streptococcus pneumoniae. The experiment is described as follows: Antibacterial activity against erythromycin-susceptible Streptococcus pneumoniae 07H252 by broth microdilution method. In a few lines:
(§1)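 Strains were ATCC reference strains or clinical isolates from China's national antimicrobial resistance surveillance network (MOHNARIN). In vitro activity was measured by broth microdilution following NCCLS recommendations. Results are reported as minimum inhibitory concentration (MIC) in mg/L.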

Experiment [2] concerns Staphylococcus aureus. The experiment can be described thus: Antibacterial activity against methicillin-susceptible Staphylococcus aureus ATCC 29213 by broth microdilution method. In a few lines: as §1
(In general: In broth dilution the organism is exposed to a series of concentrations in liquid medium.)

The test system of experiment [3] is Staphylococcus aureus. The experiment can be described thus: Antibacterial activity against methicillin-susceptible Staphylococcus aureus ANS46 by broth microdilution method. The gist of the method: as §1
Experiment [4] concerns Staphylococcus epidermidis. The experiment can be described thus: Antibacterial activity against methicillin-susceptible Staphylococcus epidermidis 07C134 by broth microdilution method. In a few lines:
(§2)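 Clinical isolates were supplied by China's Ministry of Health National Antimicrobial Resistance Investigation Net (MOHNARIN). Activity was reported as minimum inhibitory concentration (MIC), determined by broth microdilution following NCCLS recommendations.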

The subject of experiment [5] is Staphylococcus epidermidis. The experiment is described as follows: Antibacterial activity against methicillin-susceptible Staphylococcus epidermidis 07T202 by broth microdilution method. In a few lines:
as §1

The test system of experiment [6] is Staphylococcus epidermidis. The experiment is described as follows: Antibacterial activity against methicillin-resistant Staphylococcus epidermidis 07R066 by broth microdilution method. In a few lines: as §2
Experiment [7] relates to Staphylococcus epidermidis. The experiment is described as follows: Antibacterial activity against methicillin-resistant Staphylococcus epidermidis 07A066 by broth microdilution method. In a few lines: as §2
Experiment [8] concerns Streptococcus pyogenes. The experiment is described as follows: Antibacterial activity against erythromycin-susceptible Streptococcus pyogenes 07U084 by broth microdilution method. The gist of the method:
as §1

Experiment [9] relates to Streptococcus pyogenes. The experiment can be described thus: Antibacterial activity against erythromycin-susceptible Streptococcus pyogenes 07U086 by broth microdilution method. In a few lines: as §1
Experiment [10] concerns Streptococcus pyogenes. The experiment is described as follows: Antibacterial activity against erythromycin-resistant Streptococcus pyogenes 03-233 by broth microdilution method. In a few lines:
as §2

In experiment [11] the test system is Streptococcus pyogenes. The experiment can be described thus: Antibacterial activity against erythromycin-resistant Streptococcus pyogenes 01-533 by broth microdilution method. The gist of the method: as §2
Experiment [12] relates to Streptococcus pneumoniae. The experiment is described as follows: Antibacterial activity against erythromycin-susceptible Streptococcus pneumoniae ATCC 49619 by broth microdilution method. In a few lines:
as §1

Experiment [13] has as its system Streptococcus pneumoniae. The experiment can be described thus: Antibacterial activity against erythromycin-resistant Streptococcus pneumoniae 07D201 by broth microdilution method. In a few lines:
as §2

In experiment [14] the test system is Streptococcus pneumoniae. The experiment is described as follows: Antibacterial activity against erythromycin-resistant Streptococcus pneumoniae 07P390 by broth microdilution method. In a few lines: as §2
Experiment [15] relates to Haemophilus influenzae. The experiment can be described thus: Antibacterial activity against erythromycin-susceptible Haemophilus influenzae ATCC 49247 by broth microdilution method. In a few lines: as §1
In experiment [16] the test system is Haemophilus influenzae. The experiment is described as follows: Antibacterial activity against erythromycin-susceptible Haemophilus influenzae 07O114 by broth microdilution method. In a few lines: as §1
Experiment [17] concerns Haemophilus influenzae. The experiment can be described thus: Antibacterial activity against erythromycin-susceptible Haemophilus influenzae 07O339 by broth microdilution method. In a few lines: as §1
In experiment [18] the test system is Haemophilus influenzae. The experiment can be described thus: Antibacterial activity against erythromycin-susceptible Haemophilus influenzae 07O394 by broth microdilution method. The gist of the method:
as §1

With `CC[C@H]1OC(=O)[C@H](C)C(=O)[C@H](C)[C@@H](O[C@@H]2O[C@H](C)C[C@H](N(C)C)[C@H]2O)[C@@](C)(OC)C[C@@H](C)C(=O)[C@H](C)[C@H]2N(CCCSc3nccc(C)n3)C(=O)O[C@]12C`, the MIC against Streptococcus pneumoniae [1] is 8 µg/mL (≈ 10.3 µM); against Staphylococcus aureus [2], 0.5 µg/mL (≈ 0.642 µM); against Staphylococcus aureus [3], above 32 µg/mL; in experiment [4], 0.25 µg/mL (≈ 0.321 µM); in experiment [5], above 32 µg/mL; in experiment [6] it was 0.25 µg/mL (≈ 0.321 µM). The MIC in experiment [7] was found to be 0.5 µg/mL (≈ 0.642 µM); in the experiment with Streptococcus pyogenes [8], 0.125 µg/mL (≈ 0.16 µM); against Streptococcus pyogenes [9], 0.125 µg/mL (≈ 0.16 µM); with Streptococcus pyogenes [10], 2 µg/mL (≈ 2.57 µM); with Streptococcus pyogenes [11] it was 2 µg/mL (≈ 2.57 µM); in the experiment with Streptococcus pneumoniae [12] it was 0.062 µg/mL (≈ 0.0796 µM). The MIC was above 32 µg/mL against Streptococcus pneumoniae [13]; 0.25 µg/mL (≈ 0.321 µM) against Streptococcus pneumoniae [14]; 8 µg/mL (≈ 10.3 µM) against Haemophilus influenzae [15]; 8 µg/mL (≈ 10.3 µM) in the experiment with Haemophilus influenzae [16]; 8 µg/mL (≈ 10.3 µM) against Haemophilus influenzae [17]; 8 µg/mL (≈ 10.3 µM) in the experiment with Haemophilus influenzae [18].

Source of the values: ChEMBL document CHEMBL1649395, “Synthesis and antibacterial activity of novel ketolides with 11,12-sulfur contained aryl alkyl side chains” (2011).
